{
  "source": "ChEMBL document CHEMBL5120934",
  "about": "“Development of Urea-Bond-Containing Michael Acceptors as Antitrypanosomal Agents Targeting Rhodesain” (ACS Med Chem Lett, 2022)",
  "key": {"[1]": {"target": "Rhodesain (Trypanosoma brucei rhodesiense) (UniProt Q95PM0)", "sequence (Q95PM0 1-450)": "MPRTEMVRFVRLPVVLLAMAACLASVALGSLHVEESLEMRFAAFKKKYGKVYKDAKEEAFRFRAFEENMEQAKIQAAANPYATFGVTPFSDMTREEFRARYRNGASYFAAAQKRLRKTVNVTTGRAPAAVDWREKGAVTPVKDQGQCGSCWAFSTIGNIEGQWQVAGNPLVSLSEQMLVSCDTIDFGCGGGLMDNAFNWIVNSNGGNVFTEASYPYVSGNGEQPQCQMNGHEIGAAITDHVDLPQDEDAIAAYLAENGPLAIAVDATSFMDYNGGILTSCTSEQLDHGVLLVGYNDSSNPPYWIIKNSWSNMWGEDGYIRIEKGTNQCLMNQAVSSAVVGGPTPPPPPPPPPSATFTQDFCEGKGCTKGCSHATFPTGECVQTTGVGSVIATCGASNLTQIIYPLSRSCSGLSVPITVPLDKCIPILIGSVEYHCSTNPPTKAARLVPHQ", "experiment": "Binding affinity to recombinant Trypanosoma brucei rhodesiense rhodesain assessed as Kinact using Cbz-Phe-Arg-AMC as fluorogenic substrate measured for 10 mins every 30 seconds by fluorescence microplate reader assay", "in_short": "(§1)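 Rhodesain activity was followed fluorogenically with the substrate Cbz-Phe-Arg-AMC. Inhibitors were serially diluted and assayed down to the concentration giving minimal inhibition. Irreversible inhibition was characterized by Ki and kinact (the rate of covalent E-I complex formation), and k2nd was calculated as kinact/Ki.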"}, "[2]": {"target": "Rhodesain (Trypanosoma brucei rhodesiense) (UniProt Q95PM0)", "experiment": "Inhibition of Trypanosoma brucei rhodesiense rhodesain at 0.1 uM using Cbz-Phe-Arg-AMC as fluorogenic substrate measured for 10 mins every 30 seconds by fluorescence microplate reader assay", "in_short": "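Single-concentration fluorogenic screen against rhodesain with the substrate Cbz-Phe-Arg-AMC, each compound at 0.1 μM. DMSO served as the negative control and E-64 as the positive control. The read-out was percentage inhibition.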"}, "[3]": {"target": "Replicase polyprotein 1ab (Severe acute respiratory syndrome coronavirus 2) (UniProt P0DTD1)", "experiment": "Inhibition of C-terminal His-tagged SARS-CoV-2 MPro expressed in Escherichia coli BL21(DE3) at 100 uM using Dabcyl-KTSAVLQSGFRKME-Edans as fluorogenic substrate incubated for 10 mins by FRET assay", "in_short": "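Single-concentration preliminary screen of viral main protease at 100 μM. Read-out is percentage inhibition of protease activity. No follow-up dilution series or mode-of-inhibition kinetics were run.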"}, "[4]": {"target": "Rhodesain (Trypanosoma brucei rhodesiense) (UniProt Q95PM0)", "experiment": "Binding affinity to recombinant Trypanosoma brucei rhodesiense rhodesain assessed as binding constant measured at second inhibition step using Cbz-Phe-Arg-AMC as fluorogenic substrate measured for 10 mins every 30 seconds by fluorescence microplate reader assay", "in_short": "as §1"}, "Trypanosoma brucei": {"tested_on": "Trypanosoma brucei", "experiment": "Antitrypanosomal activity against bloodstream form of Trypanosoma brucei", "format": "functional", "conditions": "read-out: ED50 (the source's name)"}, "[5]": {"target": "Rhodesain (Trypanosoma brucei rhodesiense) (UniProt Q95PM0)", "experiment": "Inhibition of Trypanosoma brucei rhodesiense rhodesain expressed in pichia pastoris assessed as binding constant measured at second inhibition step using Z-Phe-Arg-N-methylcoumarin as substrate by fluorometric assay"}},
  "data": [
    {"smiles": "CC(=O)/C=C/[C@H](CCc1ccccc1)NC(=O)[C@H](Cc1ccccc1)NC(=O)Nc1c(F)cccc1F", "values": [
      {"measurement": "Kinact", "setting": "[1]", "result": 0.0022, "unit": "min⁻¹"},
      {"measurement": "inhibition", "setting": "[2]", "result": "> 80", "unit": "%"},
      {"measurement": "inhibition", "setting": "[3]", "result": 33, "unit": "%"}
    ]},
    {"smiles": "CC(=O)/C=C/[C@H](CCc1ccccc1)NC(=O)[C@H](Cc1ccccc1)NC(=O)Nc1cccc2ccccc12", "values": [
      {"measurement": "Kinact", "setting": "[1]", "result": 0.0084, "unit": "min⁻¹"},
      {"measurement": "inhibition", "setting": "[2]", "result": "> 80", "unit": "%"},
      {"measurement": "inhibition", "setting": "[3]", "result": 33, "unit": "%"}
    ]},
    {"smiles": "CC(=O)/C=C/[C@H](CCc1ccccc1)NC(=O)[C@H](CC(C)C)NC(=O)Nc1ccc(C)cc1", "values": [
      {"measurement": "Kinact", "setting": "[1]", "result": 0.0042, "unit": "min⁻¹"},
      {"measurement": "K", "setting": "[4]", "result": "10400 10^3/M/min"}
    ]},
    {"smiles": "CC(=O)/C=C/[C@H](CCc1ccccc1)NC(=O)[C@H](Cc1ccccc1)NC(=O)Nc1ccc(Cl)cc1C(F)(F)F", "values": [
      {"measurement": "Kinact", "setting": "[1]", "result": 0.006, "unit": "min⁻¹"},
      {"measurement": "inhibition", "setting": "[2]", "result": "> 80", "unit": "%"},
      {"measurement": "inhibition", "setting": "[3]", "result": 33, "unit": "%"}
    ]},
    {"smiles": "CC(=O)/C=C/[C@H](CCc1ccccc1)NC(=O)[C@H](Cc1ccccc1)NC(=O)Nc1ccccc1", "values": [
      {"measurement": "Kinact", "setting": "[1]", "result": 0.0021, "unit": "min⁻¹"},
      {"measurement": "K", "setting": "[4]", "result": "16700 10^3/M/min"},
      {"measurement": "inhibition", "setting": "[2]", "result": "> 80", "unit": "%"},
      {"measurement": "inhibition", "setting": "[3]", "result": 33, "unit": "%"}
    ]},
    {"smiles": "COc1ccc(NC(=O)N[C@@H](Cc2ccccc2)C(=O)N[C@H](/C=C/C(C)=O)CCc2ccccc2)cc1", "values": [
      {"measurement": "Kinact", "setting": "[1]", "result": 0.0059, "unit": "min⁻¹"},
      {"measurement": "inhibition", "setting": "[2]", "result": "> 80", "unit": "%"},
      {"measurement": "inhibition", "setting": "[3]", "result": 33, "unit": "%"}
    ]},
    {"smiles": "CC(=O)/C=C/[C@H](CCc1ccccc1)NC(=O)[C@H](CC(C)C)NC(=O)Nc1ccc(Cl)cc1C", "values": [
      {"measurement": "Kinact", "setting": "[1]", "result": 0.0123, "unit": "min⁻¹"},
      {"measurement": "K", "setting": "[4]", "result": "14000 10^3/M/min"}
    ]},
    {"smiles": "CC(=O)/C=C/[C@H](CCc1ccccc1)NC(=O)[C@H](Cc1ccccc1)NC(=O)Nc1ccc(Cl)cc1", "values": [
      {"measurement": "Kinact", "setting": "[1]", "result": 0.0023, "unit": "min⁻¹"},
      {"measurement": "inhibition", "setting": "[2]", "result": "> 80", "unit": "%"},
      {"measurement": "inhibition", "setting": "[3]", "result": 33, "unit": "%"}
    ]},
    {"smiles": "CC(=O)/C=C/[C@H](CCc1ccccc1)NC(=O)[C@H](Cc1ccccc1)NC(=O)Nc1ccc(Cl)cc1C", "values": [
      {"measurement": "Kinact", "setting": "[1]", "result": 0.0053, "unit": "min⁻¹"},
      {"measurement": "K", "setting": "[4]", "result": "14700 10^3/M/min"},
      {"measurement": "inhibition", "setting": "[2]", "result": "> 80", "unit": "%"},
      {"measurement": "inhibition", "setting": "[3]", "result": 33, "unit": "%"}
    ]},
    {"smiles": "CN1CCN(C(=O)N[C@@H](Cc2ccccc2)C(=O)N[C@H](/C=C/S(=O)(=O)c2ccccc2)CCc2ccccc2)CC1", "note": "[K-777]", "values": [
      {"measurement": "EC50", "setting": "Trypanosoma brucei", "result": 900, "unit": "nM"},
      {"measurement": "K", "setting": "[5]", "result": "9000 10^3/M/min"}
    ]},
    {"smiles": "CC(=O)/C=C/[C@H](CCc1ccccc1)NC(=O)[C@H](Cc1ccccc1)NC(=O)Nc1ccc(C)cc1", "values": [
      {"measurement": "Kinact", "setting": "[1]", "result": 0.0023, "unit": "min⁻¹"},
      {"measurement": "K", "setting": "[4]", "result": "10400 10^3/M/min"},
      {"measurement": "inhibition", "setting": "[2]", "result": "> 80", "unit": "%"},
      {"measurement": "inhibition", "setting": "[3]", "result": 33, "unit": "%"}
    ]},
    {"smiles": "CC(=O)/C=C/[C@H](CCc1ccccc1)NC(=O)[C@H](Cc1ccccc1)NC(=O)Nc1ccc(F)cc1", "values": [
      {"measurement": "Kinact", "setting": "[1]", "result": 0.0021, "unit": "min⁻¹"},
      {"measurement": "inhibition", "setting": "[2]", "result": "> 80", "unit": "%"},
      {"measurement": "inhibition", "setting": "[3]", "result": 33, "unit": "%"}
    ]}
  ]
}
